# Calls of active or inactive are those of the source. No cut-off for these calls is given here.
# System: Staphylococcus aureus
# Test: Antibacterial activity against Staphylococcus aureus
# Format: functional
# Conditions: not given
row,SMILES,MIC [µg/mL]
1,Cc1[nH]nc(C(F)(F)F)c1N=O,31.2

# System: Microsporum canis
# Test: Antifungal activity against Microsporum canis
# Format: functional
# Conditions: not given
row,SMILES,MIC [µg/mL]
1,Cc1[nH]nc(C(F)(F)F)c1N=O,25

# System: not listed separately
# Test: Antioxidant activity assessed as ABTS radical scavenging activity measured after 1 hr by UV-vis spectrophotometric method
# Format: functional
# Conditions: not given
# Summary of the method: (§1)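 ABTS cation-radical decolorization was read spectrophotometrically as the fall in absorbance after 1 h. Trolox was the reference. TEAC was taken as the ratio of concentration-response slopes, test/Trolox, and IC50 was also derived. Data are mean ± SEM, n = 3.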
row,SMILES,IC50 [µM]
1,Nc1c(C(F)(F)F)n[nH]c1-c1ccccc1,14.1
2,CS(=O)(=O)c1ccc(N2N=C(c3ccccc3)/C(=N\O)C2(O)C(F)(F)F)cc1 (stereo not given),169
3,Nc1c(C(F)(F)F)n[nH]c1-c1cccs1,17.6

# System: Rattus norvegicus
# Test: Antiinflammatory activity in rat model of carrageenan-induced paw edema assessed as inhibition of hind paw swelling at 15 mg/kg, ip measured after 1 hr relative to control
# Format: functional
# Conditions: not given
row,SMILES,inhibition
1,CS(=O)(=O)c1ccc(N2N=C(c3ccccc3)/C(=N\O)C2(O)C(F)(F)F)cc1 (stereo not given),inactive

# System: Shigella flexneri
# Test: Antibacterial activity against Shigella flexneri
# Format: functional
# Conditions: not given
row,SMILES,MIC [µg/mL]
1,Cc1[nH]nc(C(F)(F)F)c1N=O,250

# System: Epidermophyton floccosum
# Test: Antifungal activity against Epidermophyton floccosum
# Format: functional
# Conditions: not given
row,SMILES,MIC [µg/mL]
1,Cc1[nH]nc(C(F)(F)F)c1N=O,50

# System: Streptococcus pyogenes
# Test: Antibacterial activity against Streptococcus pyogenes
# Format: functional
# Conditions: not given
row,SMILES,MIC [µg/mL]
1,Cc1[nH]nc(C(F)(F)F)c1N=O,7.8

# System: Rattus norvegicus
# Test: Analgesic activity in rat assessed as prolongation of latency period at 15 mg/kg, ip measured after 1 hr by hot-plate test relative to control
# Format: functional
# Conditions: not given
# Summary of the method: (§2)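 Hot-plate test in rats. Compounds were given by intraperitoneal injection. Latency was read at 1 h and, for some compounds, also at 2 h after dosing. Results are expressed as % prolongation of the latent period versus vehicle-treated control. Significance was given as p-values.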
row,SMILES,Activity
1,Nc1c(C(F)(F)F)n[nH]c1-c1ccccc1,56.7%
2,Cc1ccc(-c2[nH]nc(C(F)(F)F)c2N=O)cc1,inactive
3,CS(=O)(=O)c1ccc(N2N=C(c3ccccc3)/C(=N\O)C2(O)C(F)(F)F)cc1 (stereo not given),53.7%

# System: Rattus norvegicus
# Test: Antiinflammatory activity in rat model of carrageenan-induced paw edema assessed as inhibition of hind paw swelling at 15 mg/kg, ip measured after 3 hrs relative to control
# Format: functional
# Conditions: not given
row,SMILES,inhibition
1,CS(=O)(=O)c1ccc(N2N=C(c3ccccc3)/C(=N\O)C2(O)C(F)(F)F)cc1 (stereo not given),inactive

# System: Erythrocyte
# Test: Antioxidant activity in human erythrocytes assessed as protection against AAPH-induced hemolysis at 400 uM preincubated for 20 mins followed by AAPH addition and measured after 2 hrs by spectrophotometric method relative to control
# Format: functional
# Conditions: time 140 min, 2.333 h
# Summary of the method: (§3)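 Erythrocyte hemolysis assay with AAPH as the free-radical initiator, testing 50 and 400 µM. Results are expressed as relative protection of membranes against oxidative damage, each the mean of two independent experiments.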
row,SMILES,fold change (FC)
1,Nc1c(C(F)(F)F)n[nH]c1-c1ccccc1,0.02
2,Cc1ccc(-c2[nH]nc(C(F)(F)F)c2N=O)cc1,1.03
3,CS(=O)(=O)c1ccc(N2N=C(c3ccccc3)/C(=N\O)C2(O)C(F)(F)F)cc1 (stereo not given),1.14
4,Nc1c(C(F)(F)F)n[nH]c1-c1cccs1,0.01

# System: not listed separately
# Test: Acute toxicity in mouse at 10 mg/kg, ip administered as single dose
# Format: organism-based
# Conditions: in vivo
# Summary of the method: (§4)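 Mice, single intraperitoneal dose, following OECD Guideline for testing of chemicals; three mice per dose level; doses tested 10–300 mg/kg. Read-out is the number of survivors out of 3, used to estimate the expected LD50 range.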
row,SMILES,Activity
1,Nc1c(C(F)(F)F)n[nH]c1-c1cccs1,Non-Toxic

# System: Erythrocyte
# Test: Antioxidant activity in human erythrocytes assessed as protection against AAPH-induced hemolysis at 50 uM preincubated for 20 mins followed by AAPH addition and measured after 2 hrs by spectrophotometric method relative to control
# Format: functional
# Conditions: time 140 min, 2.333 h
# Summary of the method: as §3
row,SMILES,fold change (FC)
1,Nc1c(C(F)(F)F)n[nH]c1-c1ccccc1,1.1
2,Cc1ccc(-c2[nH]nc(C(F)(F)F)c2N=O)cc1,1.03
3,CS(=O)(=O)c1ccc(N2N=C(c3ccccc3)/C(=N\O)C2(O)C(F)(F)F)cc1 (stereo not given),1.03
4,Nc1c(C(F)(F)F)n[nH]c1-c1cccs1,1.11

# System: Mycobacterium tuberculosis
# Test: Antitubercular activity against Mycobacterium tuberculosis H37Rv
# Format: functional
# Conditions: not given
# Summary of the method: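 Mycobacterium tuberculosis strain H37Rv; minimum inhibitory concentration (MIC) taken as the lowest level needed to inhibit bacterial growth; isoniazid and pyrazinamide served as reference drugs.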
row,SMILES,MIC [µg/mL]
1,Cc1[nH]nc(C(F)(F)F)c1N=O,1.62

# System: NHDF
# Test: Cytotoxicity against HDF cells
# Format: cell-based, Homo sapiens
# Conditions: nhdf
row,SMILES,IC50
1,Cc1[nH]nc(C(F)(F)F)c1N=O,Not Active

# System: not listed separately
# Test: Acute toxicity in mouse at 300 mg/kg, ip administered as single dose
# Format: organism-based
# Conditions: in vivo
# Summary of the method: as §4
row,SMILES,Activity
1,CS(=O)(=O)c1ccc(N2N=C(c3ccccc3)/C(=N\O)C2(O)C(F)(F)F)cc1 (stereo not given),Non-Toxic

# System: not listed separately
# Test: Selectivity index, ratio of IC50 for HDF cells to IC50 for human HeLa cells
# Format: toxicity
# Conditions: HDF cells versus HeLa cells, read-out: Ratio IC50
row,SMILES,selectivity ratio
1,Cc1[nH]nc(C(F)(F)F)c1N=O,> 1.62

# System: Rattus norvegicus
# Test: Antiinflammatory activity in rat model of carrageenan-induced paw edema assessed as inhibition of hind paw swelling at 15 mg/kg, ip measured after 5 hrs
# Format: functional, organism-based
# Conditions: not given
row,SMILES,Activity
1,Cc1ccc(-c2[nH]nc(C(F)(F)F)c2N=O)cc1,Active
2,CS(=O)(=O)c1ccc(N2N=C(c3ccccc3)/C(=N\O)C2(O)C(F)(F)F)cc1 (stereo not given),Active
3,Cc1[nH]nc(C(F)(F)F)c1N=O,Active

# System: Staphylococcus aureus
# Test: Antibacterial activity against methicillin resistant Staphylococcus aureus
# Format: functional
# Conditions: not given
row,SMILES,MIC [µg/mL]
1,Cc1[nH]nc(C(F)(F)F)c1N=O,62.5

# System: Nannizzia gypsea
# Test: Antifungal activity against Trichophyton gypseum
# Format: functional
# Conditions: not given
row,SMILES,MIC [µg/mL]
1,Cc1[nH]nc(C(F)(F)F)c1N=O,50

# System: not listed separately
# Test: Antioxidant activity assessed as AAPH scavenging activity by measuring residual fluorescence at 10 uM measured at 1 min interval for 30 mins by ORAC fluorescein assay relative to control
# Format: functional
# Conditions: not given
# Summary of the method: (§5)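 ORAC-FL assay with fluorescein as the probe and AAPH as the peroxyl radical generator. The loss of fluorescence over time was followed, and the result is given as % fluorescence restored at 10 and 50 µM. Each value is the mean of two independent experiments.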
row,SMILES,Activity [%]
1,Cc1ccc(-c2[nH]nc(C(F)(F)F)c2N=O)cc1,-60
2,CS(=O)(=O)c1ccc(N2N=C(c3ccccc3)/C(=N\O)C2(O)C(F)(F)F)cc1 (stereo not given),30.6

# System: Pseudomonas aeruginosa
# Test: Antibacterial activity against Pseudomonas aeruginosa
# Format: functional
# Conditions: not given
row,SMILES,MIC [µg/mL]
1,Cc1[nH]nc(C(F)(F)F)c1N=O,500

# System: Escherichia coli
# Test: Antibacterial activity against Escherichia coli
# Format: functional
# Conditions: not given
row,SMILES,MIC [µg/mL]
1,Cc1[nH]nc(C(F)(F)F)c1N=O,250

# System: not listed separately
# Test: Drug metabolism assessed as nitric oxide release in absence of rat plasma by Griess reagent based assay
# Format: cell-free
# Conditions: not given
row,SMILES,Drug metabolism
1,O=[N+]([O-])O[C@H]1CO[C@H]2[C@@H]1OC[C@H]2O[N+](=O)[O-],Metabolite detected

# System: not listed separately
# Test: Acute toxicity in mouse at 150 mg/kg, ip administered as single dose
# Format: organism-based
# Conditions: in vivo
# Summary of the method: as §4
row,SMILES,Activity
1,Nc1c(C(F)(F)F)n[nH]c1-c1ccccc1,Non-Toxic
2,Cc1ccc(-c2[nH]nc(C(F)(F)F)c2N=O)cc1,Non-Toxic
3,Cc1[nH]nc(C(F)(F)F)c1N=O,Toxic

# System: Rattus norvegicus
# Test: Analgesic activity in rat assessed as prolongation of latency period at 15 mg/kg, ip measured after 2 hrs by hot-plate test relative to control
# Format: functional
# Conditions: not given
# Summary of the method: as §2
row,SMILES,Activity
1,Nc1c(C(F)(F)F)n[nH]c1-c1ccccc1,66.7%
2,Cc1ccc(-c2[nH]nc(C(F)(F)F)c2N=O)cc1,inactive
3,CS(=O)(=O)c1ccc(N2N=C(c3ccccc3)/C(=N\O)C2(O)C(F)(F)F)cc1 (stereo not given),44.3%

# System: Serratia marcescens
# Test: Antibacterial activity against Serratia marcescens
# Format: functional
# Conditions: not given
row,SMILES,MIC [µg/mL]
1,Cc1[nH]nc(C(F)(F)F)c1N=O,250

# System: Trichophyton rubrum
# Test: Antifungal activity against Trichophyton rubrum
# Format: functional
# Conditions: not given
row,SMILES,MIC [µg/mL]
1,Cc1[nH]nc(C(F)(F)F)c1N=O,25

# System: not listed separately
# Test: Antioxidant activity assessed as AAPH scavenging activity by measuring residual fluorescence at 50 uM measured at 1 min interval for 30 mins by ORAC fluorescein assay relative to control
# Format: functional
# Conditions: not given
# Summary of the method: as §5
row,SMILES,Activity [%]
1,Cc1ccc(-c2[nH]nc(C(F)(F)F)c2N=O)cc1,-99.8
2,CS(=O)(=O)c1ccc(N2N=C(c3ccccc3)/C(=N\O)C2(O)C(F)(F)F)cc1 (stereo not given),49.1

# System: Trichophyton tonsurans
# Test: Antifungal activity against Trichophyton tonsurans
# Format: functional
# Conditions: not given
row,SMILES,MIC [µg/mL]
1,Cc1[nH]nc(C(F)(F)F)c1N=O,50

# System: not listed separately
# Test: Antioxidant activity assessed as trolox equivalent of ABTS radical scavenging activity measured after 1 hr by UV-vis spectrophotometric method
# Format: functional
# Conditions: not given
# Summary of the method: as §1
row,SMILES,Activity
1,Cc1ccc(-c2[nH]nc(C(F)(F)F)c2N=O)cc1,0.02 equiv
2,CS(=O)(=O)c1ccc(N2N=C(c3ccccc3)/C(=N\O)C2(O)C(F)(F)F)cc1 (stereo not given),0.16 equiv
3,Cc1[nH]nc(C(F)(F)F)c1N=O,inactive

# System: Klebsiella pneumoniae
# Test: Antibacterial activity against Klebsiella pneumoniae
# Format: functional
# Conditions: not given
row,SMILES,MIC [µg/mL]
1,Cc1[nH]nc(C(F)(F)F)c1N=O,500

# System: HeLa
# Test: Cytotoxicity against human HeLa cells
# Format: functional, cell-based
# Conditions: not given
row,SMILES,Activity
1,Cc1[nH]nc(C(F)(F)F)c1N=O,Dose-dependent effect

# Same assay, conditions: Homo sapiens, HeLa; read-out: IC50
row,SMILES,IC50 [µM]
1,Cc1[nH]nc(C(F)(F)F)c1N=O,61.6

# System: Proteus vulgaris
# Test: Antibacterial activity against Proteus vulgaris
# Format: functional
# Conditions: not given
row,SMILES,MIC [µg/mL]
1,Cc1[nH]nc(C(F)(F)F)c1N=O,31.2

# System: Candida albicans
# Test: Antifungal activity against Candida albicans
# Format: functional
# Conditions: not given
row,SMILES,MIC [µg/mL]
1,Cc1[nH]nc(C(F)(F)F)c1N=O,50

# System: Neisseria gonorrhoeae
# Test: Antibacterial activity against Neisseria gonorrhoeae
# Format: functional
# Conditions: not given
row,SMILES,MIC [µg/mL]
1,Cc1[nH]nc(C(F)(F)F)c1N=O,15.6

# System: not listed separately
# Test: Acute toxicity in ip dosed mouse administered as single dose
# Format: organism-based
# Conditions: in vivo
# Summary of the method: as §4
row,SMILES,LD50 [mg/kg]
1,CS(=O)(=O)c1ccc(N2N=C(c3ccccc3)/C(=N\O)C2(O)C(F)(F)F)cc1 (stereo not given),> 300

# System: Trichophyton interdigitale
# Test: Antifungal activity against Trichophyton mentagrophytes var. interdigitale
# Format: functional
# Conditions: not given
row,SMILES,MIC [µg/mL]
1,Cc1[nH]nc(C(F)(F)F)c1N=O,50

# System: not listed separately
# Test: Acute toxicity in mouse at 75 mg/kg, ip administered as single dose
# Format: organism-based
# Conditions: in vivo
# Summary of the method: as §4
row,SMILES,Activity
1,Nc1c(C(F)(F)F)n[nH]c1-c1cccs1,Toxic

# System: Citrobacter braakii
# Test: Antibacterial activity against Citrobacter braakii
# Format: functional
# Conditions: not given
row,SMILES,MIC [µg/mL]
1,Cc1[nH]nc(C(F)(F)F)c1N=O,250

# — ChEMBL document CHEMBL4765448, “Multiple biological active 4-aminopyrazoles containing trifluoromethyl and their 4-nitroso-precursors: Synthesis and evaluation” (Eur J Med Chem, 2020)
